One assay addresses Mu-type opioid receptor (Bos taurus, UniProt P79350). Kind of assay: In vitro binding affinity against Opioid receptor mu 1 from bovine caudate nucleus determined in presence of [3H]DAGO (1 nM). In outline:
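Crude bovine striatal membranes were stored at -70 °C. […] Competitor was tested at five concentrations, with nonspecific binding defined by 10 μM naloxone. Incubation was 45 min at 25 °C in 50 mM Tris-HCl or potassium phosphate, pH 7.4, with 1 mM EDTA. Read-out was GF/B filtration and scintillation counting. IC50 is from duplicates or triplicates.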

In assay [1] the target is T1, Opioid receptors; mu/kappa/delta (Homo sapiens, UniProt P41145+P41143+P35372). To be noted: Bos taurus; at 100 nM.
T1 sequence (P35372 whole entry, looked up): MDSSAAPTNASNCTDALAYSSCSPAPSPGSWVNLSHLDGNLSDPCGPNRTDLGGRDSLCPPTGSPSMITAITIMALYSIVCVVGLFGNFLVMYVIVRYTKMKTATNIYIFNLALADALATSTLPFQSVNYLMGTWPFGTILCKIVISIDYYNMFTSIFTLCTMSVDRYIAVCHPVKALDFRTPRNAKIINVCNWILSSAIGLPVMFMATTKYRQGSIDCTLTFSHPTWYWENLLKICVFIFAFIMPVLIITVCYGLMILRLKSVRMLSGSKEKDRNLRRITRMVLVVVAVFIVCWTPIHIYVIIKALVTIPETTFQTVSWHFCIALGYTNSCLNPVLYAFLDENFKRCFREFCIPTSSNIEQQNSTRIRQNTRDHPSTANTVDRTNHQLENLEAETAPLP
T1 sequence (P41143 whole entry, looked up): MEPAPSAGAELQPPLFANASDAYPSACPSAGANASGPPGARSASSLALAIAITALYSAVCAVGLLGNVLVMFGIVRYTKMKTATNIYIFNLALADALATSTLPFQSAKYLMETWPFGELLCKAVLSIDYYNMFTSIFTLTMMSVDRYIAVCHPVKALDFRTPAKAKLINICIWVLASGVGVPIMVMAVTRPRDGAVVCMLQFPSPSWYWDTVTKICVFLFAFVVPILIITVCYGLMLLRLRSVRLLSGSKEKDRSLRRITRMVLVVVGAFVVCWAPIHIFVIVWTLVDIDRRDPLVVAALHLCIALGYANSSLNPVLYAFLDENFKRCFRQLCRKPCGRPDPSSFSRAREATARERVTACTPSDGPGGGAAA
T1 sequence (P41145 whole entry, looked up): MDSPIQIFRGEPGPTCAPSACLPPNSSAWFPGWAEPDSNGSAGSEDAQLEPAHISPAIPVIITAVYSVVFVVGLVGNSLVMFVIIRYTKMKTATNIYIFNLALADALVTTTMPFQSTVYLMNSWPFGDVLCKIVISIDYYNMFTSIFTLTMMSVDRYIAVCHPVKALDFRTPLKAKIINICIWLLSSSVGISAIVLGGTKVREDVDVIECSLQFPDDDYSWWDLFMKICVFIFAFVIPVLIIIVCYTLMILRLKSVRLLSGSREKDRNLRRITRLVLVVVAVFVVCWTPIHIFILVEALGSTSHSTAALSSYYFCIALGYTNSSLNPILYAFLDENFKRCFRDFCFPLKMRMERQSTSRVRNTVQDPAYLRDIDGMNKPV
The target in assay [2] is T1, Opioid receptors; mu/kappa/delta. The experiment in a line: In vitro binding affinity against Opioid receptors from bovine caudate nucleus determined in presence of [3H]- bremazocine (0.5 nM). It counts as protein assay, Bos taurus. To be noted: target entry is the homologue from another species. In short, it runs like this:
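Crude bovine striatal membranes were stored at -70 °C. Competitor was tested at five concentrations, with nonspecific binding defined by 10 μM naloxone. Incubation was 45 min at 25 °C in 50 mM Tris-HCl or potassium phosphate, pH 7.4, with 1 mM EDTA. Read-out was GF/B filtration and scintillation counting. IC50 is from duplicates or triplicates.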

For the next assay, the species on record is Mus musculus. Kind of assay: Antagonist activity against morphine was determined […] in mice using tail flick assay. In kind it is functional. In outline:
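Mouse tail-flick test against morphine given sc, run by the Committee on Problems of Drug Dependence. The antagonist dose giving 50% blockade (AD50, mg/kg) is reported with 95% confidence limits.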

Assay [3] has as its target T1, Opioid receptors; mu/kappa/delta. To be noted: Bos taurus; at 100 nM. This is another data set of the same source.
Assay [4] has the same target. To be noted: Bos taurus; at 20 nM.
Assay [5] shares this target. To be noted: Bos taurus; at 20 nM. This is another data set of the same source.
Assay [6] shares this target. Conditions: Bos taurus; at 20 nM. This is another data set of the same source.
For assay [7] the target is unchanged. Conditions: Bos taurus; at 100 nM. The source holds these as a separate data set.
For assay [8] the target is unchanged. To be noted: Bos taurus; at 100 nM. The source holds these as a separate data set.
Assay [9] shares this target. To be noted: Bos taurus; at 100 nM. This is another data set of the same source.
Assay [10] has the same target. The experiment in a line: Irreversible inhibition of 1 nM DAGO binding against Opioid receptors from protected bovine caudate membrane at 10 nM in presence of NaCl. Further details: scale not given: the % may be the effect or the level left. To be noted: Bos taurus, target entry is the homologue from another species.
Assay [11] shares this target. The experiment in a line: Irreversible inhibition of 1 nM DAGO binding against Opioid receptors from unwashed bovine caudate membrane at 10 nM in presence of NaCl. Further details: scale not given: the % may be the effect or the level left. To be noted: Bos taurus, target entry is the homologue from another species.

pIC50: −log10 of the molar value.

Results on six molecules are retold here after ChEMBL document CHEMBL1124831, “Conjugate addition ligands of opioid antagonists. Methacrylate esters and ethers of 6 alpha- and 6 beta-naltrexol” (J Med Chem, 1990).

Sequence of Mu-type opioid receptor (P79350 whole entry): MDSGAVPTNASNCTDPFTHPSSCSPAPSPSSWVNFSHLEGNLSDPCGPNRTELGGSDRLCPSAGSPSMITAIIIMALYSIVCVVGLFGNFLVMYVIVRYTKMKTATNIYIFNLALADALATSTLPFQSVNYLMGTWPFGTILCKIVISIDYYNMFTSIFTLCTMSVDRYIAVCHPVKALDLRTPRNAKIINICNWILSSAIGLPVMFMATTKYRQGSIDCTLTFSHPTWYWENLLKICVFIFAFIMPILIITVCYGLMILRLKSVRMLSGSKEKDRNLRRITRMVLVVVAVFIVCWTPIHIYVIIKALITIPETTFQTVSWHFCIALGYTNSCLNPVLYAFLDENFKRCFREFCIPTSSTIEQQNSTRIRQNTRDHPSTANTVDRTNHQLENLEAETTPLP

Usually pIC50 stands for the negative decadic logarithm of the IC50, by convention in mol/L. As usually defined, the IC50 is the midpoint of a concentration-inhibition curve. With `C=C(C)C(=O)OC1CCC2(O)C3Cc4ccc(O)c5c4[C@@]2(CCN3CC2CC2)C1O5` (some centres undefined), the negative logarithm of the IC50 (pIC50) on Mu-type opioid receptor is 9.00. Further, the Control in [1] was 39%; in [3], 100%. Moreover, in assay [2], the IC50 is 5 nM. Moreover, the AD50 in the assay filed under Mus musculus was determined as 0.02 mg/kg.

In the case of `C=C(COC1CCC2(O)C3Cc4ccc(O)c5c4[C@@]2(CCN3CC2CC2)C1O5)C(=O)OC` (some centres undefined), the pIC50 on Mu-type opioid receptor is 9.74. For the same molecule, the IC50 in [2] is reported as 2.4 nM. Also, the AD50 in the assay filed under Mus musculus stood at 0.07 mg/kg. Also, the Control in assay [4] stood at 79%; in [5] it was 17%; in assay [6] it was 96%.

With `C=C1CC2(CCC3(O)[C@H]4Cc5ccc(O)c6c5[C@@]3(CCN4CC3CC3)C2O6)OC1=O` (some centres undefined), the negative logarithm of the IC50 (pIC50) at Mu-type opioid receptor is 8.74. In addition, in [2], the IC50 stood at 6 nM. Moreover, the Control in assay [7] came out at 50%; in assay [8] it was 85%; in assay [9], 16%.

Take `C=C(CO[C@@H]1CC[C@@]2(O)[C@H]3Cc4ccc(O)c5c4[C@@]2(CCN3CC2CC2)[C@H]1O5)C(=O)OC`: the negative-log IC50 (pIC50) on Mu-type opioid receptor was 8.82. Besides, the IC50 in [2] turned out to be 12 nM. The Control was found to be 95% in assay [10], 59% in assay [4], 35% in assay [5] and 20% in [11]. The same molecule yielded an AD50 in the assay filed under Mus musculus of 0.02 mg/kg.

As to `O=C1CC[C@@]2(O)[C@H]3Cc4ccc(O)c5c4[C@@]2(CCN3CC2CC2)[C@H]1O5` [NALTREXONE], the AD50 in the assay listed under Mus musculus amounted to 0.007 mg/kg.

For `C=C(C)C(=O)O[C@H]1CC[C@@]2(O)[C@H]3Cc4ccc(O)c5c4[C@@]2(CCN3CC2CC2)[C@H]1O5`, the pIC50 on Mu-type opioid receptor is 8.17. The figures for the Control in [1] and in [3] were 22% and 100%, respectively. In [2], the IC50 came to 20 nM. In the assay listed under Mus musculus, this molecule registered an AD50 of 0.02 mg/kg.
